Laboratory results as given in PubChem BioAssay.
Inconclusive results are not listed.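 How the source made its calls, unless noted: active means viability increase at or above a cutoff of the median across tested compounds plus 3 SD (cut at about 8.5% in these data, passing the limit was not always enough); inconclusive means some gains above the cutoff, reason not given; inactive means the rest.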

What was measured:
[1] = S. cerevisiae growth inhibition in permissive medium (OD615), pilot counter-assay for S. cerevisiae lifespan shortening project, permissive growth control (AID 705;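 active means growth inhibition above 25% in both replicates, a cutoff set 3 SD above the mean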); conditions: OD615, 24 h, at 10 µM, stronger effect = higher value
Outline: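 System: S. cerevisiae with engineered DeaD lifespan system / Measured by: absorbance (optical density) at 615 nm / Read-out: reduction in yeast growth (OD615) / Times: 4 h cell pre-growth, 24 h exposure at 30 °C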

[2] = S. cerevisiae growth inhibition in restrictive medium, OD615, pilot screen, restrictive growth control, yeast lifespan reduction project (AID 706;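 active means growth inhibition above a set limit, 3 SD over mean compound inhibition, in both replicates, cut at about 43% in these data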;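 further: modified DeaD lifespan yeast strain shifted to restrictive glucose medium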); conditions: OD615, 48 h, at 10 µM, stronger effect = higher value
Outline: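 System: Engineered S. cerevisiae DeaD strain | Buffer or medium: Glucose-based CSMM-D restrictive medium | Schedule: 4 h pre-incubation, 48 h exposure at 30 °C | Technique: Optical density at 615 nm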

[3] = doxorubicin toxicity protection in MRP-1 cells – H69AR cells, CellTiter-Glo, duplicate, MRP-1 activator project, pilot screen (AID 807); conditions: H69AR viability with doxorubicin, CellTiter-Glo luminescence; at 10 µM; stronger effect = higher value;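 further: compound pretreatment 18-22 h then 72 h combined with doxorubicin; 0% = doxorubicin alone and 100% = vehicle without doxorubicin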
[4] = viability of HCT116 without oncogenic beta-catenin – human colon tumor cells, pilot screen (AID 823;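 active means cell viability at or below a set limit in both duplicate runs, the limit being the all-compound median minus 4 SD, cut at about 23% in these data, passing the limit was not always enough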;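 further: 0% = wells killed by 20 µM Hyamine and 100% = untreated DMSO cell wells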); conditions: HCT116 beta-catenin knockout viability, CellTiter-Glo, 60 h; at 10 µM; stronger effect = lower value
[5] = viability of PTEN-null HCT116 cells – cell-based, HCT116 clonal line, CellTiter-Glo, pilot screen (AID 824;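 active means viability at or below 27.92% in each of two runs, the all-compound median minus 4 SD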;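 further: 0% = 20 µM Hyamine control and 100% = vehicle cell control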); conditions: HCT116 PTEN-deleted viability, 60 h, at 10 µM, stronger effect = lower value
[6] = RAM pathway blockade in budding yeast – dse1pr::URA3 reporter, 5-FOA selection, pilot screen (AID 869;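 active means inhibition over a set limit, the all-compound mean plus 3 SD, in both replicate runs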;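 further: 0% = DMSO wells with no growth and 100% = 10 µM 1-NA-PP1 with full growth; RAM network block rescues cells from 5-FOA so hits raise OD615 growth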); conditions: S. cerevisiae dse1pr::URA3 5-FOA growth, OD615, 2 d; at 10 µM; stronger effect = higher value; strain carries analog-sensitive mutant Cbk1 kinase
[7] = RAM signaling pathway blockade in yeast – S. cerevisiae, Pdr1DBD-CYC8 efflux-inhibited sensitized strain, primary screen (AID 1298;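 active means RAM network inhibition above 8.4% in each of two replicates, 3 SD over the compound average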;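 further: 0% = DMSO untreated cells without growth and 100% = 10 µM 1-NA-PP1 full growth; higher means more yeast growth rescued from 5-FOA killing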); conditions: S. cerevisiae cbk1-as DSE1-URA3 strain, 5-FOA growth OD615, 2 d; at 50 µM; stronger effect = higher value

COC(=O)C1(C)Nc2ccccc2C(=O)N1c1ccccc1OC (stereo unspecified)
inactive: growth inhibition [1] -17% | growth inhibition [2] -23.6% | viability increase [3] -0.77% | viability [4] 103% | viability [5] 88.5% | inhibition [6] 1.97% | RAM network inhibition [7] 5.8%

Cn1c(NC(=O)C(C)(C)Oc2ccc(Cl)cc2)cc(=O)n(C)c1=O
inactive: growth inhibition [1] -1.72% | growth inhibition [2] -8.67% | viability increase [3] -0.77% | viability [4] 94.7% | viability [5] 91.3% | inhibition [6] 2.34% | RAM network inhibition [7] -2.22%

Cc1cccc(C)c1N1C(=O)c2ccccc2C1=O
inactive: growth inhibition [1] -6.34% | growth inhibition [2] -3.44% | viability increase [3] -1.87% | viability [4] 105% | viability [5] 92.7% | inhibition [6] 0.535% | RAM network inhibition [7] 2.47%

Cc1ccc(C)c(S(=O)(=O)NC(CC(C)C)C(=O)O)c1 (stereo unspecified)
inactive: growth inhibition [1] -9.28% | growth inhibition [2] -29.3% | viability increase [3] -1.32% | viability [4] 105% | viability [5] 102% | inhibition [6] 1.69% | RAM network inhibition [7] 2.5%

O=C(O)CC(C(=O)NC1CCCCC1)C1CCCO1 (stereo unspecified)
inactive: growth inhibition [1] -1.02% | growth inhibition [2] -15.1% | viability increase [3] -1.68% | viability [4] 98.3% | viability [5] 102% | inhibition [6] 0.36% | RAM network inhibition [7] 1.76%

CCN1C(=O)c2ccc(-c3nc4ccccc4c(=O)o3)cc2C1=O
inactive: growth inhibition [1] -8.45% | growth inhibition [2] -0.43% | viability increase [3] -0.05% | viability [4] 99% | viability [5] 94.7% | inhibition [6] 1.71% | RAM network inhibition [7] 3.16%

CC(C)Sc1nc2c(cnn2-c2ccc(F)cc2)c(=O)[nH]1
inactive: growth inhibition [1] -8.33% | growth inhibition [2] -1.79% | viability increase [3] -3.72% | viability [4] 90.7% | viability [5] 97.3% | inhibition [6] 0.795% | RAM network inhibition [7] 3.54%

Cc1ccc2oc(=O)c3cnn(CC(=O)NC4CCC(C)CC4)c3c2c1 (stereo unspecified)
inactive: growth inhibition [1] -14.1% | growth inhibition [2] -15.1% | viability increase [3] 0.16% | viability [4] 94.4% | viability [5] 86% | inhibition [6] 1.02% | RAM network inhibition [7] 2.93%

CC1(C)Oc2ccc3ccc(=O)oc3c2/C(=C/N)C1=O
inactive: growth inhibition [1] -6.37% | growth inhibition [2] -4.45% | viability increase [3] -4.51% | viability [4] 88.5% | viability [5] 81.7% | inhibition [6] 0.535% | RAM network inhibition [7] -0.57%

O=c1[nH]c2ccc(Cl)cc2c(-c2ccccc2)c1N1CCOCC1
inactive: growth inhibition [1] -4.65% | growth inhibition [2] -0.51% | viability increase [3] -3.04% | viability [4] 89.4% | viability [5] 88% | inhibition [6] 0.985% | RAM network inhibition [7] 1.15%

COc1ccc(NC2=C(C)C(=O)CC2)cc1
inactive: growth inhibition [1] 7.55% | growth inhibition [2] -3.12% | viability increase [3] -4.82% | viability [4] 65.9% | viability [5] 69.5% | inhibition [6] 0.505% | RAM network inhibition [7] 1.49%

Cc1cccc(-n2ncc3c(N(C)C4CCCCC4)ncnc32)c1
inactive: growth inhibition [1] 4.55% | growth inhibition [2] 23% | viability increase [3] 2.07% | viability [4] 84.7% | viability [5] 85.8% | inhibition [6] -1.19% | RAM network inhibition [7] 3.02%

COc1ccc(OC)c(NC(=O)Nc2ccccc2C)c1
inactive: growth inhibition [1] -3.12% | growth inhibition [2] -16.3% | viability increase [3] -3.16% | viability [4] 102% | viability [5] 95.9% | inhibition [6] 1.13% | RAM network inhibition [7] 1.79%

CCCCNC(=O)CS(=O)Cc1nc(-c2cccc(Cl)c2)oc1C (stereo unspecified)
inactive: growth inhibition [1] -2.86% | growth inhibition [2] 11.4% | viability increase [3] -0.78% | viability [4] 92.2% | viability [5] 97.3% | inhibition [6] 0.705% | RAM network inhibition [7] 6.02%

COC(=O)C1=CN(CCCN2CCCC2=O)C=C(C(=O)OC)C1c1ccccc1C(F)(F)F
inactive: growth inhibition [1] -10% | growth inhibition [2] 1.3% | viability increase [3] -6.27% | viability [4] 39.6% | viability [5] 35.7% | inhibition [6] 0.125% | RAM network inhibition [7] 1.94%

CCN(CC)S(=O)(=O)c1ccc(C(=O)Nc2ccc(OCC(=O)N3CCOCC3)cc2)cc1
inactive: growth inhibition [1] -6% | growth inhibition [2] -11% | viability increase [3] 0.35% | viability [4] 86.6% | viability [5] 95.4% | inhibition [6] 0.185% | RAM network inhibition [7] 4.45%

N#CCC(=O)Nc1sc2c(c1C(N)=O)CCCC2
inactive: growth inhibition [1] -12.7% | growth inhibition [2] -7.35% | viability increase [3] -1.93% | viability [4] 97.5% | viability [5] 99.9% | inhibition [6] 3.18% | RAM network inhibition [7] 0.67%

COc1cccc(N(CC(=O)Nc2cccc(C(C)=O)c2)S(C)(=O)=O)c1
inactive: growth inhibition [1] -9.21% | growth inhibition [2] -2.52% | viability increase [3] -0.61% | viability [4] 101% | viability [5] 93.7% | inhibition [6] 1.08% | RAM network inhibition [7] 5.87%
